Data from ChEMBL document CHEMBL3102806, “1,2,4-Triazole/oxime hybrids as new strategy for nitric oxide donors: Synthesis, anti-inflammatory, ulceroginicity and antiproliferative activities” (Eur J Med Chem, 2014).

Key:
[1] = test system: MDA-MB-468; experiment: Growth inhibition of human MDA-MB-468 cells assessed as cell growth at 10^-5 M after 48 hrs by sulforhodamine B assay relative to control; type: functional; settings: MDA-MB-468, 48 h, read-out: Activity
In short: (§1)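 NCI primary screen, one-dose format across about 60 human tumour cell lines. Single addition at 10^-5 M with 48 h incubation; SRB protein-binding dye end point read spectrophotometrically. Reported as percent growth of treated cells versus untreated controls.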

[2] = test system: T47D; experiment: Growth inhibition of human T47D cells assessed as cell growth at 10^-5 M after 48 hrs by sulforhodamine B assay relative to control; type: functional; settings: read-out: Activity
In short: (§2)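 NCI primary screen across about 60 human tumour cell lines. Single dose of 10^-5 M, cultures incubated 48 h, end point by sulforhodamine B protein staining read spectrophotometrically. Results are given as percent growth of treated cells relative to untreated control cells.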

[3] = Growth inhibition of human UO31 cells assessed as cell growth at 10^-5 M after 48 hrs by sulforhodamine B assay relative to control; type: functional; settings: UO-31, 48 h, read-out: Activity; in short: as §2
[4] = Growth inhibition of human RXF393 cells assessed as cell growth at 10^-5 M after 48 hrs by sulforhodamine B assay relative to control; type: functional; settings: RXF 393, 48 h, read-out: Activity; in short: as §1
[5] = test system: ACHN; experiment: Growth inhibition of human ACHN cells assessed as cell growth at 10^-5 M after 48 hrs by sulforhodamine B assay relative to control; type: functional; settings: read-out: Activity
In short: (§3)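 NCI ~60 human tumour cell line screen. Single concentration of 10^-5 M added to cultures for 48 h. End point by sulforhodamine B protein staining read spectrophotometrically. Percent growth relative to untreated control cells.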

[6] = test system: A498; experiment: Growth inhibition of human A498 cells assessed as cell growth at 10^-5 M after 48 hrs by sulforhodamine B assay relative to control; type: functional; settings: A498, 48 h, read-out: Activity; in short: as §3
[7] = test system: OVCAR-3; experiment: Growth inhibition of human OVCAR3 cells assessed as cell growth at 10^-5 M after 48 hrs by sulforhodamine B assay relative to control; type: functional; settings: OVCAR-3, 48 h, read-out: Activity; in short: as §1
[8] = Growth inhibition of human UACC257 cells assessed as cell growth at 10^-5 M after 48 hrs by sulforhodamine B assay relative to control; type: functional; settings: UACC-257, 48 h, read-out: Activity; in short: as §2
[9] = test system: SK-MEL-28; experiment: Growth inhibition of human SK-MEL-28 cells assessed as cell growth at 10^-5 M after 48 hrs by sulforhodamine B assay relative to control; type: functional; settings: SK-MEL-28, 48 h, read-out: Activity; in short: as §2
[10] = test system: SK-MEL-2; experiment: Growth inhibition of human SK-MEL-2 cells assessed as cell growth at 10^-5 M after 48 hrs by sulforhodamine B assay relative to control; type: functional; settings: SK-MEL-2, 48 h, read-out: Activity; in short: as §2
[11] = test system: Malme-3M; experiment: Growth inhibition of human MALME-3M cells assessed as cell growth at 10^-5 M after 48 hrs by sulforhodamine B assay relative to control; type: functional; settings: read-out: Activity; in short: as §1
[12] = test system: HCT-116; experiment: Growth inhibition of human HCT116 cells assessed as cell growth at 10^-5 M after 48 hrs by sulforhodamine B assay relative to control; type: functional; settings: HCT-116, 48 h, read-out: Activity; in short: as §3
[13] = Growth inhibition of human HCC2998 cells assessed as cell growth at 10^-5 M after 48 hrs by sulforhodamine B assay relative to control; type: functional; settings: HCC 2998, 48 h, read-out: Activity; in short: as §3
[14] = test system: NCI-H322M; experiment: Growth inhibition of human NCI-H322M cells assessed as cell growth at 10^-5 M after 48 hrs by sulforhodamine B assay relative to control; type: functional; settings: read-out: Activity; in short: as §1
[15] = Induction of nitric oxide release in phosphate buffer at 10^-4 M at pH 7.4 after 1 hr by Griess colorimetric method in presence of N-acetylcysteine; type: physicochemical; settings: pH 7.4, 1 h, 100 µM
In short: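 Final drug concentration 10^-4 M, added from DMF into 1:1 50 mM phosphate buffer (pH 7.4)/MeOH containing 5 × 10^-4 M N-acetylcysteine, at 37 °C. Nitrite read with Griess reagent after 10 min at room temperature, absorbance at 546 nm. Calibration with sodium nitrite standards (10–80 nmol/ml). Reported as mol NO per mol, n = 4 reaction mixtures.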

[16] = test system: Rattus norvegicus; experiment: Antiinflammatory activity in albino rat assessed as inhibition of carrageenan-induced paw edema at 0.28 mmol/kg, po administered 30 mins prior to carrageenan-challenge measured after 2 hrs relative to control; type: functional
In short: (§4)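 Male albino rats in groups of four were fasted 24 h with water allowed. Dosing was oral at 0.28 mmol/kg, suspended in 0.5% w/v CMC; controls got CMC alone. After 30 min, 0.1 ml of 1% carrageenan in saline went subplantar into the right hind paw and saline into the left. Paw thickness was read by caliper before and at 1–5 h. % inhibition = [(VR−VL)control−(VR−VL)treated]/(VR−VL)control ×100. Mean ± SEM, n = 4, one-way ANOVA vs control.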

[17] = test system: Rattus norvegicus; experiment: Antiinflammatory activity in albino rat assessed as inhibition of carrageenan-induced paw edema at 0.28 mmol/kg, po administered 30 mins prior to carrageenan-challenge measured after 3 hrs relative to control; type: functional; in short: as §4
[18] = test system: Rattus norvegicus; experiment: Antiinflammatory activity in albino rat assessed as inhibition of carrageenan-induced paw edema at 0.28 mmol/kg, po administered 30 mins prior to carrageenan-challenge measured after 4 hrs relative to control; type: functional; in short: as §4
[19] = test system: Rattus norvegicus; experiment: Ulcerogenic activity in albino rat carrageenan-induced paw edema model assessed as ulcer index at 0.28 mmol/kg, po (reference value: 0.60 +/- 0.05); type: toxicity, organism-based; settings: in vivo
In short: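 Rats given the compound orally at 0.28 mmol/kg, suspended in 0.5% aqueous CMC; vehicle-only control, n = 4 per group. Gastric ulcers graded by area: I (<1 mm²), II (1–3 mm²), III (>3 mm²). Ulcer index = 1×(level I count) + 2×(level II) + 3×(level III). Mean ± SEM, one-way ANOVA versus control.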

[20] = test system: CCRF-CEM; experiment: Growth inhibition of human CCRF-CEM cells assessed as cell growth at 10^-5 M after 48 hrs by sulforhodamine B assay relative to control; type: functional; settings: read-out: Activity; in short: as §3
[21] = test system: HL-60(TB); experiment: Growth inhibition of human HL-60(TB) cells assessed as cell growth at 10^-5 M after 48 hrs by sulforhodamine B assay relative to control; type: functional; settings: HL-60, 48 h, read-out: Activity
In short: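 NCI primary screen across about 60 human tumour cell lines. Single dose of 10^-5 M, 48 h incubation, sulforhodamine B protein-dye end point read spectrophotometrically. Reported as percent growth of treated cells versus untreated control cells.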

[22] = test system: HOP-62; experiment: Growth inhibition of human HOP62 cells assessed as cell growth at 10^-5 M after 48 hrs by sulforhodamine B assay relative to control; type: functional; settings: HOP-62, 48 h, read-out: Activity; in short: as §3
[23] = Growth inhibition of human HOP92 cells assessed as cell growth at 10^-5 M after 48 hrs by sulforhodamine B assay relative to control; type: functional; settings: HOP-92, 48 h, read-out: Activity; in short: as §3
[24] = test system: NCI-H226; experiment: Growth inhibition of human NCI-H226 cells assessed as cell growth at 10^-5 M after 48 hrs by sulforhodamine B assay relative to control; type: functional; settings: NCI-H226, 48 h, read-out: Activity; in short: as §1

Structure (SMILES)	growth at 10 µM [1] [%]	growth at 10 µM [2] [%]	growth at 10 µM [3] [%]	growth at 10 µM [4] [%]	growth at 10 µM [5] [%]	growth at 10 µM [6] [%]	growth at 10 µM [7] [%]	growth at 10 µM [8] [%]	growth at 10 µM [9] [%]	growth at 10 µM [10] [%]	growth at 10 µM [11] [%]	growth at 10 µM [12] [%]	growth at 10 µM [13] [%]	growth at 10 µM [14] [%]	Activity [15] [mol/mol]	inhibition in vivo at 280 µmol/kg [16] [%]	inhibition in vivo at 280 µmol/kg [17] [%]	inhibition in vivo at 280 µmol/kg [18] [%]	UI [19]	growth at 10 µM [20] [%]	other results
C/C(=N\O)c1ccc(NC(=O)CSc2nnc(-c3ccccc3)n2-c2ccccc2)cc1	90.4	92	90.6	72.5	85.7	63.7	87.3	81.8	48.6	97.7	91.8	97.5	28.6	66.7	0.11	52	63	67	0.95	92	growth at 10 µM [21]: 90.4%; growth at 10 µM [22]: 64.7%; growth at 10 µM [23]: 30.1%; growth at 10 µM [24]: 72.4%
COc1ccc(-c2nnc(SCC(=O)Nc3ccc(/C(C)=N/O)cc3)n2-c2ccccc2)cc1OC	78.5	68	104	32.4	75.5	91.8	82	91.8	87.3	57.6	61.8	69.2	94	75.7	0.15	63	77	79	1.11	98.5	growth at 10 µM [21]: 77.3%; growth at 10 µM [22]: -26.4%; growth at 10 µM [23]: -8.56%; growth at 10 µM [24]: 81.9%
